Among the data in ChEMBL document CHEMBL1148470, “Synthesis, SAR, crystal structure, and biological evaluation of benzoquinoliziniums as activators of wild-type and mutant cystic fibrosis transmembrane conductance regulator channels” (J Med Chem, 2004) are Activation and EC50 values, retold here.

Test [1] concerns the target T1, Cystic fibrosis transmembrane conductance regulator (Homo sapiens, UniProt P13569). Briefly: Percent activation of wild type CFTR dependent efflux was determined by measuring the rate of iodide [125I]- efflux from transfected CHO cells. It counts as functional, cell-based. On the set-up: concentration or dose not given beside the values. In outline: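 CHO cells stably expressing wild-type CFTR (MEM, 7% FBS, 100 μM methotrexate), grown in 24-well plates. Loaded 30 min at 37 °C in efflux buffer (NaCl/KCl/MgCl2/glucose/HEPES, pH 7.4) with 1 μM KI and 125I; medium sampled every 1 min up to 11 min, drug after four baseline aliquots, compounds at 250 μM. Peak efflux rate expressed relative to 5 μM forskolin (=100%); mean ± SEM, n experiments.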
Target sequence in this assay (P13569 whole entry, looked up): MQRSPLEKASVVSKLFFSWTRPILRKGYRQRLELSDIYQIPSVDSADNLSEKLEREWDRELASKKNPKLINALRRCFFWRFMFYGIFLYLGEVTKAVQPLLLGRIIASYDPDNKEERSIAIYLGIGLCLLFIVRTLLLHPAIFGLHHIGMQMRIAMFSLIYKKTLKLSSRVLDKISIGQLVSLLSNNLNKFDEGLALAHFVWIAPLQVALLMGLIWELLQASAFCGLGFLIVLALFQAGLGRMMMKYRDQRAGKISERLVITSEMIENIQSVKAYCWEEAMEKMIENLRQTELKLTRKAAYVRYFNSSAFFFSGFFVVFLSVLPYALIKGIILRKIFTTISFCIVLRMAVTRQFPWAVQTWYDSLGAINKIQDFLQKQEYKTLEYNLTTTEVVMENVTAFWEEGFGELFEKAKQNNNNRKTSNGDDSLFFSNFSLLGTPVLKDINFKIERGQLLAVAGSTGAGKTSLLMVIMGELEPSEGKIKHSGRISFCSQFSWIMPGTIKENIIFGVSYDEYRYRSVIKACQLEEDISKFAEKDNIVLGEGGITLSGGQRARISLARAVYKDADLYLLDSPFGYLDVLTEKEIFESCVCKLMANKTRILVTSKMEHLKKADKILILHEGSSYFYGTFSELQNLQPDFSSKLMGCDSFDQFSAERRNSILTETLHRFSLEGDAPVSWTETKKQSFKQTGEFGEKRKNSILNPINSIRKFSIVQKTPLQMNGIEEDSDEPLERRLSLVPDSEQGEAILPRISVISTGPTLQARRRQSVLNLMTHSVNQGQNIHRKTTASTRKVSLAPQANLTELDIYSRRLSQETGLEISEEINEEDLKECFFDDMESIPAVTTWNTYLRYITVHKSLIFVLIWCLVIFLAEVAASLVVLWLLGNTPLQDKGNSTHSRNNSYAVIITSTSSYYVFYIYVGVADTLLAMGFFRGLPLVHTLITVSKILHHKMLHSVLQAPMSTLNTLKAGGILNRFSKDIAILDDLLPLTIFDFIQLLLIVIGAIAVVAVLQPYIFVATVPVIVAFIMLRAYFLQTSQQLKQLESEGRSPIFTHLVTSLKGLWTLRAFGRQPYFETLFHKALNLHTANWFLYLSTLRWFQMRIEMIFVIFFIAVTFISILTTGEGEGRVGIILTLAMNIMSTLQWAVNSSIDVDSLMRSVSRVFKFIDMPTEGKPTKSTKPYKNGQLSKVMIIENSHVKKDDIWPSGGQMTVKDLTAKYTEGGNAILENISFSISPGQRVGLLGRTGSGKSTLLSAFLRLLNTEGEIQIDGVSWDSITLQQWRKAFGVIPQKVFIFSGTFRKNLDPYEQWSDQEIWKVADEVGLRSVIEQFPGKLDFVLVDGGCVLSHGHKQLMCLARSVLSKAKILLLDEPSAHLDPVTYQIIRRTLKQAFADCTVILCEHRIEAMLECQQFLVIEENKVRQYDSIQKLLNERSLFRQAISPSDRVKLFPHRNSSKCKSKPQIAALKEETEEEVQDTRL

Test [2] has as its target Cystic fibrosis transmembrane conductance regulator (Homo sapiens, UniProt P13569, G551D). Briefly: Half-Maximal effective concentration of compound required to stimulate of G551D-CFTR activity in the presence of 10 uM Fsk. It counts as functional. In short, it runs like this:
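G551D-CFTR stably expressed in CHO cells. The ¹²⁵I efflux assay was run on a robot: cells were loaded for 30 min at 37 °C in HEPES buffer pH 7.4 containing 1 μM KI and 1 μCi/mL ¹²⁵I, and efflux was sampled each minute for up to 11 min (4 baseline samples). Cells were exposed to 10 μM Fsk, then to increasing compound concentrations. EC50 came from %-of-maximal-effect curves, n = 6, mean ± SEM.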

Test [3] addresses T1, Cystic fibrosis transmembrane conductance regulator. Briefly: Half-Maximal effective concentration of compound required to stimulate of wild type-CFTR activity in the presence of 1 uM Fsk.
Target sequence in this assay (P13569 whole entry): as the sequence (P13569 whole entry, looked up) above

Where only a bound is given, the exact number is not on record here.

Cystic fibrosis transmembrane conductance regulator (Homo sapiens, UniProt P13569, G551D), sequence (P13569 whole entry G551D): as the sequence (P13569 whole entry, looked up) above, with G551D counted along it

Consider `C=C[C@@]1(C)CC(=O)[C@]2(O)[C@@]3(C)[C@@H](O)CCC(C)(C)[C@@H]3[C@H](O)[C@H](OC(C)=O)[C@@]2(C)O1`, for which the Activation in test [1] is 100%. Turning to `Oc1cc2cccc[n+]2c2cccc(Cl)c12`, the EC50 – broadly, the concentration that produces a half-maximal response – in test [2] was > 200 µM; in test [3] it was 146 µM. In addition, in test [1], the Activation is 20%.

In the case of `CCCc1c(O)c2cccc(Cl)c2[n+]2ccccc12`, the results for the EC50 in test [2] and in test [3] were 48 µM and 54.2 µM, respectively. Further, in test [1], the Activation is 32%.

In the case of `Oc1cc2cccc[n+]2c2c(F)cccc12`, in test [1], the Activation is < 5%. On the same count and under the same terms, to `Nc1cc2cccc[n+]2c2c(Cl)cccc12` belongs < 5%.

For `Oc1cc2cccc[n+]2c2cc(Cl)ccc12`, in test [1], the Activation is < 5%. The same measure, in the same setting: to `Nc1cc2[n+](c3ccc(Cl)cc13)CCc1c-2[nH]c2ccccc12` belongs 6%; to `Oc1c(-c2ccccc2)c2cccc[n+]2c2c(Cl)cccc12`, 6%; to `Oc1cc2cccc[n+]2c2ccc(Cl)cc12`, 18%. `CCOC(=O)c1c(O)c2c(F)cccc2[n+]2ccccc12` registered an Activation in test [1] of 8%. In the case of `CCCCc1c(O)c2cccc(Cl)c2[n+]2ccccc12`, the figures for the EC50 in test [2] and in test [3] were 34 µM and 23.5 µM, respectively. Further, in test [1], the Activation is 45%. Consider `Nc1cc2cccc[n+]2c2cccc(Cl)c12`, for which the Activation in test [1] is < 5%. Same read-out and setting: the figure for `Nc1cc2[n+](c3c(Cl)cccc13)CCc1c-2[nH]c2ccccc12` is 46%. In the case of `CCCCCc1c(O)c2cccc(Cl)c2[n+]2ccccc12`, the EC50 came to 20 µM in test [2] and 21 µM in test [3]. In addition, the Activation in test [1] is 38%. `Nc1cc2[n+](c3cccc(Cl)c13)CCc1c-2[nH]c2ccccc12` came in with an Activation in test [1] of 30%. In the case of `Cc1c(O)c2cccc(Cl)c2[n+]2ccccc12`, the Activation in test [1] was determined as 19%. Same read-out and setting: to `Oc1cc2cccc[n+]2c2cc(F)ccc12` belongs 16%. On to `CCCCc1c(O)c2c(Cl)cccc2[n+]2ccccc12`, for which the EC50 was 0.75 µM in test [2] and 1.7 µM in test [3]. The compound further returned an Activation in test [1] of 33%. For the compound `CCOC(=O)c1c(O)c2ccc(F)cc2[n+]2ccccc12`, the Activation in test [1] is 6%. As to `Oc1cc2cccc[n+]2c2cccc(F)c12`, the Activation in test [1] is < 5%. For `CCOC(=O)c1c(O)c2cccc(F)c2[n+]2ccccc12`, the EC50 was determined as 95 µM in test [2] and 70.5 µM in test [3]. Further, the Activation in test [1] stood at 37%. Consider `CCOC(=O)c1c(O)c2cc(F)ccc2[n+]2ccccc12`, for which the Activation in test [1] is < 5%.

In the case of `CC(C)Cc1c(O)c2cccc(Cl)c2[n+]2ccccc12`, the EC50 was 32 µM in test [2] and 26 µM in test [3]. Moreover, in test [1], the Activation amounted to 26%. With `Oc1cc2cccc[n+]2c2ccc(F)cc12`, in test [1], the Activation was 11%. As to `Oc1cc2cccc[n+]2c2c(Cl)cccc12`, the figures for the EC50 in test [2] and in test [3] were > 200 µM and 141 µM, respectively. The compound further yielded an Activation in test [1] of 24%. For `Oc1c2c3c(ccc[n+]3c3cccc(F)c13)CC2`, the Activation in test [1] was < 5%.
